{"source": "paper PMC4206749", "about": "(Toxicological Research, 2014)", "key": {"[1]": {"system": "Salmonella typhimurium strain TA1537", "assay": "Bacterial reverse mutation assay", "type": "cell-based"}, "CHL cells": {"system": "CHL cells", "assay": "Cytotoxicity assay", "type": "cell-based, Chinese hamster", "conditions": "7.81 to 1,000 μg/ml, 24 hr treatments", "how_it_was_run": "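MTT viability test. Cells were seeded at 1 × 10^4 per well overnight, then exposed 24 hr to test compound; CHL range 7.81 to 1,000 μg/ml. MTT was added at 0.5 mg/ml final for 4 hr at 37℃, followed by DMSO lysis and absorbance at 550 nm. Values are percent of untreated control, with triplicate samples in three independent experiments; IC50 was calculated for CHL.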"}, "[2]": {"system": "Salmonella typhimurium strain TA100", "assay": "Bacterial reverse mutation assay", "type": "cell-based"}, "[3]": {"system": "L5178Y Tk^+/− mouse lymphoma cells", "assay": "Cytotoxicity assay", "type": "cell-based"}, "[4]": {"system": "Salmonella typhimurium strain TA1535", "assay": "Bacterial reverse mutation assay", "type": "cell-based"}, "[5]": {"system": "2 Gy irradiated Chinese hamster ovary (CHO)-K1 cells", "conditions": "2 Gy irradiated CHO-K1 cells; cited from earlier work"}, "[6]": {"system": "Salmonella typhimurium strain TA98", "assay": "Bacterial reverse mutation assay", "type": "cell-based"}}}
{"smiles": "Oc1ccc(-c2ccc3cc(O)ccc3c2)c(O)c1", "note": "[HS-1793, 4-(6-hydroxy-2-naphthyl)-1,3-benzenediol]", "values": [{"measurement": "Number of reverse mutants/plate (Mean ± SD)", "setting": "[1]; TA1537, with S9 activation, 78.1 μg/plate", "value": "16 ± 2", "unit": "reverse mutants/plate"}, {"measurement": "Number of reverse mutants/plate (Mean ± SD)", "setting": "[1]; TA1537, with S9 activation, 156.3 μg/plate", "value": "14 ± 2", "unit": "reverse mutants/plate"}, {"measurement": "Number of reverse mutants/plate (Mean ± SD)", "setting": "[1]; TA1537, with S9 activation, 312.5 μg/plate", "value": "15 ± 5", "unit": "reverse mutants/plate"}, {"measurement": "Number of reverse mutants/plate (Mean ± SD)", "setting": "[1]; TA1537, with S9 activation, 625 μg/plate", "value": "14 ± 2", "unit": "reverse mutants/plate"}, {"measurement": "Number of reverse mutants/plate (Mean ± SD)", "setting": "[1]; TA1537, with S9 activation, 1,250 μg/plate", "value": "14 ± 1", "unit": "reverse mutants/plate"}, {"measurement": "Number of reverse mutants/plate (Mean ± SD)", "setting": "[1]; TA1537, with S9 activation, 2,500 μg/plate", "value": "16 ± 3", "unit": "reverse mutants/plate"}, {"measurement": "Number of reverse mutants/plate (Mean ± SD)", "setting": "[1]; TA1537, with S9 activation, 5,000 μg/plate", "value": "15 ± 2", "unit": "reverse mutants/plate"}, {"measurement": "Number of reverse mutants/plate (Mean ± SD)", "setting": "[1]; TA1537, without S9 activation, 78.1 μg/plate", "value": "14 ± 2", "unit": "reverse mutants/plate"}, {"measurement": "Number of reverse mutants/plate (Mean ± SD)", "setting": "[1]; TA1537, without S9 activation, 156.3 μg/plate", "value": "17 ± 6", "unit": "reverse mutants/plate"}, {"measurement": "Number of reverse mutants/plate (Mean ± SD)", "setting": "[1]; TA1537, without S9 activation, 312.5 μg/plate", "value": "13 ± 4", "unit": "reverse mutants/plate"}, {"measurement": "Number of reverse mutants/plate (Mean ± SD)", "setting": "[1]; TA1537, without S9 activation, 625 μg/plate", "value": "14 ± 3", "unit": "reverse mutants/plate"}, {"measurement": "Number of reverse mutants/plate (Mean ± SD)", "setting": "[1]; TA1537, without S9 activation, 1,250 μg/plate", "value": "15 ± 6", "unit": "reverse mutants/plate"}, {"measurement": "Number of reverse mutants/plate (Mean ± SD)", "setting": "[1]; TA1537, without S9 activation, 2,500 μg/plate", "value": "18 ± 1", "unit": "reverse mutants/plate"}, {"measurement": "Number of reverse mutants/plate (Mean ± SD)", "setting": "[1]; TA1537, without S9 activation, 5,000 μg/plate", "value": "13 ± 2", "unit": "reverse mutants/plate"}, {"measurement": "Cell viability (MTT)", "setting": "CHL cells", "value": "decreased in dose dependent manner"}, {"measurement": "Number of reverse mutants/plate (Mean ± SD)", "setting": "[2]; TA100, with S9 activation, 78.1 μg/plate", "value": "116 ± 13", "unit": "reverse mutants/plate"}, {"measurement": "Number of reverse mutants/plate (Mean ± SD)", "setting": "[2]; TA100, with S9 activation, 156.3 μg/plate", "value": "109 ± 8", "unit": "reverse mutants/plate"}, {"measurement": "Number of reverse mutants/plate (Mean ± SD)", "setting": "[2]; TA100, with S9 activation, 312.5 μg/plate", "value": "114 ± 4", "unit": "reverse mutants/plate"}, {"measurement": "Number of reverse mutants/plate (Mean ± SD)", "setting": "[2]; TA100, with S9 activation, 625 μg/plate", "value": "106 ± 19", "unit": "reverse mutants/plate"}, {"measurement": "Number of reverse mutants/plate (Mean ± SD)", "setting": "[2]; TA100, with S9 activation, 1,250 μg/plate", "value": "108 ± 14", "unit": "reverse mutants/plate"}, {"measurement": "Number of reverse mutants/plate (Mean ± SD)", "setting": "[2]; TA100, with S9 activation, 2,500 μg/plate", "value": "118 ± 11", "unit": "reverse mutants/plate"}, {"measurement": "Number of reverse mutants/plate (Mean ± SD)", "setting": "[2]; TA100, with S9 activation, 5,000 μg/plate", "value": "106 ± 9", "unit": "reverse mutants/plate"}, {"measurement": "Number of reverse mutants/plate (Mean ± SD)", "setting": "[2]; TA100, without S9 activation, 78.1 μg/plate", "value": "121 ± 8", "unit": "reverse mutants/plate"}, {"measurement": "Number of reverse mutants/plate (Mean ± SD)", "setting": "[2]; TA100, without S9 activation, 156.3 μg/plate", "value": "117 ± 11", "unit": "reverse mutants/plate"}, {"measurement": "Number of reverse mutants/plate (Mean ± SD)", "setting": "[2]; TA100, without S9 activation, 312.5 μg/plate", "value": "116 ± 9", "unit": "reverse mutants/plate"}, {"measurement": "Number of reverse mutants/plate (Mean ± SD)", "setting": "[2]; TA100, without S9 activation, 625 μg/plate", "value": "124 ± 6", "unit": "reverse mutants/plate"}, {"measurement": "Number of reverse mutants/plate (Mean ± SD)", "setting": "[2]; TA100, without S9 activation, 1,250 μg/plate", "value": "107 ± 12", "unit": "reverse mutants/plate"}, {"measurement": "Number of reverse mutants/plate (Mean ± SD)", "setting": "[2]; TA100, without S9 activation, 2,500 μg/plate", "value": "108 ± 6", "unit": "reverse mutants/plate"}, {"measurement": "Number of reverse mutants/plate (Mean ± SD)", "setting": "[2]; TA100, without S9 activation, 5,000 μg/plate", "value": "119 ± 12", "unit": "reverse mutants/plate"}, {"measurement": "Cell viability (MTT)", "setting": "[3]; 62.5 μg/ml for 4 hr", "value": "no reduction of viable cell numbers > 70%"}, {"measurement": "Cell viability (dose-range study)", "setting": "[3]; 24 hr treatments", "value": "decreased in dose dependent manner"}, {"measurement": "Number of reverse mutants/plate (Mean ± SD)", "setting": "[4]; TA1535, with S9 activation, 78.1 μg/plate", "value": "24 ± 3", "unit": "reverse mutants/plate"}, {"measurement": "Number of reverse mutants/plate (Mean ± SD)", "setting": "[4]; TA1535, with S9 activation, 156.3 μg/plate", "value": "22 ± 3", "unit": "reverse mutants/plate"}, {"measurement": "Number of reverse mutants/plate (Mean ± SD)", "setting": "[4]; TA1535, with S9 activation, 312.5 μg/plate", "value": "23 ± 4", "unit": "reverse mutants/plate"}, {"measurement": "Number of reverse mutants/plate (Mean ± SD)", "setting": "[4]; TA1535, with S9 activation, 625 μg/plate", "value": "21 ± 4", "unit": "reverse mutants/plate"}, {"measurement": "Number of reverse mutants/plate (Mean ± SD)", "setting": "[4]; TA1535, with S9 activation, 1,250 μg/plate", "value": "21 ± 3", "unit": "reverse mutants/plate"}, {"measurement": "Number of reverse mutants/plate (Mean ± SD)", "setting": "[4]; TA1535, with S9 activation, 2,500 μg/plate", "value": "20 ± 2", "unit": "reverse mutants/plate"}, {"measurement": "Number of reverse mutants/plate (Mean ± SD)", "setting": "[4]; TA1535, with S9 activation, 5,000 μg/plate", "value": "21 ± 6", "unit": "reverse mutants/plate"}, {"measurement": "Number of reverse mutants/plate (Mean ± SD)", "setting": "[4]; TA1535, without S9 activation, 78.1 μg/plate", "value": "15 ± 2", "unit": "reverse mutants/plate"}, {"measurement": "Number of reverse mutants/plate (Mean ± SD)", "setting": "[4]; TA1535, without S9 activation, 156.3 μg/plate", "value": "17 ± 2", "unit": "reverse mutants/plate"}, {"measurement": "Number of reverse mutants/plate (Mean ± SD)", "setting": "[4]; TA1535, without S9 activation, 312.5 μg/plate", "value": "18 ± 2", "unit": "reverse mutants/plate"}, {"measurement": "Number of reverse mutants/plate (Mean ± SD)", "setting": "[4]; TA1535, without S9 activation, 625 μg/plate", "value": "17 ± 5", "unit": "reverse mutants/plate"}, {"measurement": "Number of reverse mutants/plate (Mean ± SD)", "setting": "[4]; TA1535, without S9 activation, 1,250 μg/plate", "value": "17 ± 2", "unit": "reverse mutants/plate"}, {"measurement": "Number of reverse mutants/plate (Mean ± SD)", "setting": "[4]; TA1535, without S9 activation, 2,500 μg/plate", "value": "18 ± 4", "unit": "reverse mutants/plate"}, {"measurement": "Number of reverse mutants/plate (Mean ± SD)", "setting": "[4]; TA1535, without S9 activation, 5,000 μg/plate", "value": "17 ± 3", "unit": "reverse mutants/plate"}, {"measurement": "ROS and cellular DNA damage", "setting": "[5]", "value": "significantly decreased"}, {"measurement": "Number of reverse mutants/plate (Mean ± SD)", "setting": "[6]; TA98, with S9 activation, 78.1 μg/plate", "value": "40 ± 4", "unit": "reverse mutants/plate"}, {"measurement": "Number of reverse mutants/plate (Mean ± SD)", "setting": "[6]; TA98, with S9 activation, 312.5 μg/plate", "value": "43 ± 8", "unit": "reverse mutants/plate"}, {"measurement": "Number of reverse mutants/plate (Mean ± SD)", "setting": "[6]; TA98, with S9 activation, 625 μg/plate", "value": "42 ± 4", "unit": "reverse mutants/plate"}, {"measurement": "Number of reverse mutants/plate (Mean ± SD)", "setting": "[6]; TA98, with S9 activation, 1,250 μg/plate", "value": "43 ± 4", "unit": "reverse mutants/plate"}, {"measurement": "Number of reverse mutants/plate (Mean ± SD)", "setting": "[6]; TA98, with S9 activation, 2,500 μg/plate", "value": "44 ± 4", "unit": "reverse mutants/plate"}, {"measurement": "Number of reverse mutants/plate (Mean ± SD)", "setting": "[6]; TA98, with S9 activation, 5,000 μg/plate", "value": "33 ± 2", "unit": "reverse mutants/plate"}, {"measurement": "Number of reverse mutants/plate (Mean ± SD)", "setting": "[6]; TA98, without S9 activation, 78.1 μg/plate", "value": "29 ± 2", "unit": "reverse mutants/plate"}, {"measurement": "Number of reverse mutants/plate (Mean ± SD)", "setting": "[6]; TA98, without S9 activation, 156.3 μg/plate", "value": "27 ± 2", "unit": "reverse mutants/plate"}, {"measurement": "Number of reverse mutants/plate (Mean ± SD)", "setting": "[6]; TA98, without S9 activation, 312.5 μg/plate", "value": "30 ± 4", "unit": "reverse mutants/plate"}, {"measurement": "Number of reverse mutants/plate (Mean ± SD)", "setting": "[6]; TA98, without S9 activation, 625 μg/plate", "value": "26 ± 3", "unit": "reverse mutants/plate"}, {"measurement": "Number of reverse mutants/plate (Mean ± SD)", "setting": "[6]; TA98, without S9 activation, 1,250 μg/plate", "value": "25 ± 2", "unit": "reverse mutants/plate"}, {"measurement": "Number of reverse mutants/plate (Mean ± SD)", "setting": "[6]; TA98, without S9 activation, 2,500 μg/plate", "value": "28 ± 1", "unit": "reverse mutants/plate"}, {"measurement": "Number of reverse mutants/plate (Mean ± SD)", "setting": "[6]; TA98, without S9 activation, 5,000 μg/plate", "value": "27 ± 3", "unit": "reverse mutants/plate"}]}
